Data published in ChEMBL document CHEMBL1154062, “Novel and potent small-molecule urotensin II receptor agonists” (Bioorg Med Chem, 2009).
Active and inactive are the calls of the source. The calls are words filed in the database; no cut-off is given here.

What was measured:
Type in all cases: functional, cell-based
[1] = biological target: T1, Urotensin-2 receptor (Homo sapiens) (UniProt Q9UKP6); experiment: Agonist activity against human urotensin 2 receptor expressed in […] cells assessed as beta-galactosidase activity after 5 days by R-SAT assay relative to urotensin 2
T1 sequence (whole entry): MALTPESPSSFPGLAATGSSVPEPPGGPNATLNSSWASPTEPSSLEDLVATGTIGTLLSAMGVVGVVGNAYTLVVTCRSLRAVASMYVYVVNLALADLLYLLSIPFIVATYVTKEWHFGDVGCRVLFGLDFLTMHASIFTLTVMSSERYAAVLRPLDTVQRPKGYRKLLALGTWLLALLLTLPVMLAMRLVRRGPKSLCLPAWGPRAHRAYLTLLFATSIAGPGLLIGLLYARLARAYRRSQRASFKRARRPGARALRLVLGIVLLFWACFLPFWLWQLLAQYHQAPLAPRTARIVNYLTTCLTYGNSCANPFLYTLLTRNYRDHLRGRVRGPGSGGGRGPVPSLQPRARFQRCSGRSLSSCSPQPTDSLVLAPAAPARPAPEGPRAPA
In short: (§1)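 NIH-3T3 cells grown to 80% confluence in DMEM with 10% bovine calf serum, transiently transfected in roller bottles for 18 h with human UT receptor plus β-galactosidase marker, then frozen. Thawed cells were plated in DMEM with 0.4% calf serum and 30% UltraCulture onto compound. They were incubated 5 days in 5% CO2, with reporter read at 420 nm. Eight doses in triplicate; EC50 from 2–5 determinations; efficacy normalized to UII = 100%.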

Urotensin-2 receptor = biological target: T2, Urotensin-2 receptor (Homo sapiens, UniProt Q9UKP6); experiment: (§2) Agonist activity against human urotensin 2 receptor expressed in […] cells assessed as beta-galactosidase activity after 5 days by R-SAT assay; in short: as §1
T2 sequence (Q9UKP6 whole entry): T1 sequence (whole entry)

[2] = biological target: T1, Urotensin-2 receptor (Homo sapiens); experiment: as §2; in short: as §1

Compound | Efficacy [1] | EC50 (Urotensin-2 receptor) [nM] | pEC50 [2]
CO[C@@H](C(=O)N[C@H](CCN(C)C)c1ccc(Cl)cc1)c1ccccc1 | 112% |  | 
CO[C@@H](C(=O)N[C@@H](CCN(C)C)c1ccc(Cl)cc1)c1ccccc1 | 165% |  | 
COc1ccc(-c2ccc(C(=O)NC(CCN(C)C)c3ccc4ccccc4c3)cc2)cc1 (configuration not stated) | 111% | 105 | 
CN(C)CCC1(c2ccc(Cl)cc2)Cc2ccccc2C(=O)O1 (configuration not stated) |  | ≥ 1120 | 
CN(C)CCC(NC(=O)c1cccc(-c2ccc3ccccc3c2)c1)c1ccc2ccccc2c1 (configuration not stated) |  | 3470 | 
COc1ccc(-c2cccc(C(=O)NC(CCN(C)C)c3ccc4ccccc4c3)c2)cc1 (configuration not stated) | 50% | 646 | 
CO[C@@H](C(=O)N[C@H](CCN(C)C)c1ccc2ccccc2c1)c1ccccc1 | 53% | 2750 | 
COc1ccc(-c2ccc(C(=O)NC(CCN(C)C)c3ccc(C)cc3)cc2)cc1 (configuration not stated) | 119% | 347 | 
CN(C)CCCC(NC(=O)c1ccccc1)c1ccc(Cl)cc1 (configuration not stated) | 77% | 3800 | 
CN(C)CCC(NC(=O)c1cccc(-c2ccccc2)c1)c1ccc2ccccc2c1 (configuration not stated) | 67% | 537 | 
COc1ccc(-c2cccc(C(=O)NC(CCN(C)C)c3ccc(C)cc3)c2)cc1 (configuration not stated) | 69% | 1070 | 
O=C(NC(CCN1CCCCC1)c1ccc(Cl)cc1)c1ccccc1 (configuration not stated) | 55% | 6460 | 
CO[C@@H](C(=O)N[C@@H](CCN(C)C)c1ccc2ccccc2c1)c1ccccc1 | 140% | 741 | 
CN(C)CCC(NC(=O)c1ccc(-c2ccc3ccccc3c2)cc1)c1ccc2ccccc2c1 (configuration not stated) | 77% | 525 | 
Cc1ccc(C(CCN(C)C)NC(=O)c2cccc(-c3ccc4ccccc4c3)c2)cc1 (configuration not stated) | inactive |  | inactive

More lines, now with the values ahead:

Efficacy [1] | EC50 (Urotensin-2 receptor) [nM] | pEC50 [2] | Compound
116% |  |  | CN(C)CC[C@H](NC(=O)c1ccc(-c2ccccc2)cc1)c1ccc(Cl)cc1
114% | 200 |  | Cc1ccc(C(CCN(C)C)NC(=O)c2ccc(-c3ccccc3)cc2)cc1 (configuration not stated)
57% | 661 |  | O=C(NC(CCN1CCCCC1)c1ccc(Cl)cc1)c1ccc(-c2ccccc2)cc1 (configuration not stated)
63% | 437 |  | CN(C)CCC(NC(=O)c1cccc(-c2ccc(Cl)cc2)c1)c1ccc(Cl)cc1 (configuration not stated)
78% | 575 |  | COc1ccc(-c2cccc(C(=O)NC(CCN(C)C)c3ccc(Cl)cc3)c2)cc1 (configuration not stated)
129% | 43.7 |  | CN(C)CCC(NC(=O)c1ccc(-c2ccc(Cl)cc2)cc1)c1ccc2ccccc2c1 (configuration not stated)
91% | 316 |  | CN(C)CCCC(NC(=O)c1ccc(-c2ccccc2)cc1)c1ccc(Cl)cc1 (configuration not stated)
143% | 74.1 |  | COc1ccc(-c2ccc(C(=O)NC(CCN(C)C)c3ccc(Cl)cc3)cc2)cc1 (configuration not stated)
131% | 309 |  | CN(C)CCC(NC(=O)c1ccc(-c2ccc3ccccc3c2)cc1)c1ccc(Cl)cc1 (configuration not stated)
53% | 457 |  | CN(C)CC[C@@H](NC(=O)c1ccc(-c2ccc(Cl)cc2)cc1)c1ccc2ccccc2c1
96% |  |  | CN(C)CC[C@@H](NC(=O)c1ccc(-c2ccccc2)cc1)c1ccc(Cl)cc1
83% | 813 |  | Cc1ccc(C(CCN(C)C)NC(=O)c2ccc(-c3ccc4ccccc4c3)cc2)cc1 (configuration not stated)
111% | 120 |  | CN(C)CCC(NC(=O)c1ccc(-c2ccccc2)cc1)c1ccc2ccccc2c1 (configuration not stated)
41% | 363 |  | CN(C)CCC(NC(=O)c1cccc(-c2ccc3ccccc3c2)c1)c1ccc(Cl)cc1 (configuration not stated)
45% | 1100 |  | CN(C)CCC(NC(=O)c1cccc(-c2ccc(Cl)cc2)c1)c1ccc2ccccc2c1 (configuration not stated)
116% |  |  | CN(C)CCC(NC(=O)c1ccc(-c2ccccc2)cc1)c1ccc(Cl)cc1 (configuration not stated)
137% | 75.9 |  | CN(C)CCC(NC(=O)c1ccc(-c2ccc(Cl)cc2)cc1)c1ccc(Cl)cc1 (configuration not stated)
92% | 575 |  | CN(C)CCC(NC(=O)c1cccc(-c2ccccc2)c1)c1ccc(Cl)cc1 (configuration not stated)
39% | 646 |  | Cc1ccc(C(CCN(C)C)NC(=O)c2cccc(-c3ccc(Cl)cc3)c2)cc1 (configuration not stated)
129% | 22.9 |  | CN(C)CC[C@H](NC(=O)c1ccc(-c2ccc(Cl)cc2)cc1)c1ccc2ccccc2c1
108% | 126 |  | Cc1ccc(C(CCN(C)C)NC(=O)c2ccc(-c3ccc(Cl)cc3)cc2)cc1 (configuration not stated)
45% | 813 |  | Cc1ccc(C(CCN(C)C)NC(=O)c2cccc(-c3ccccc3)c2)cc1 (configuration not stated)
